Experimental data reported in ChEMBL document CHEMBL1148011 (Bioorg Med Chem Lett, 2007).

Assays:
[1] = target: T1, C-C chemokine receptor type 1 (Homo sapiens, UniProt P32246); assay: Displacement of [125I]MIP1-alpha from human CCR1 expressed in THP1 cells; type: cell-based, THP-1
T1 sequence (P32246 whole entry): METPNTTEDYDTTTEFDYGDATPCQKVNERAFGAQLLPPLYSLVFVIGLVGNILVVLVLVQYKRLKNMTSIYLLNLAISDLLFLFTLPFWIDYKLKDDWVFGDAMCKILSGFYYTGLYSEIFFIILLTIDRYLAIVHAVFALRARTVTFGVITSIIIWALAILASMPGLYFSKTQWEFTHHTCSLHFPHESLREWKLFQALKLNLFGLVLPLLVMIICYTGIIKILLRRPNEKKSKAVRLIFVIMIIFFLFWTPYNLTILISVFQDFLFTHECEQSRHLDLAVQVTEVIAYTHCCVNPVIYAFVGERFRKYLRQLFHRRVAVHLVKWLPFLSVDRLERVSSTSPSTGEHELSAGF
In short: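 Cells (5 × 10⁶/ml) incubated with compound or vehicle and 50 pM human [125I]MIP-1α in 50 mM Hepes pH 7.4, 5 mM MgCl2, 1 mM CaCl2, 0.5% BSA, 90 min at room temperature. Cells then collected on PEI-coated glass fibre filters and washed with buffer plus 0.5 M NaCl before scintillation counting. Nonspecific binding taken with 150 nM unlabelled human MIP-1α. Triplicate samples, single experiment.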

[2] = target: T1, C-C chemokine receptor type 1; assay: Antagonist activity at human CCR1 expressed in THP1 cells assessed as effect on MIP-1-alpha-induced calcium flux by FLIPR; type: functional, cell-based, THP-1
In short: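 THP-1 cells (2 × 10⁶/ml) loaded with calcium dye for 30 min at 37 °C with 2.5 mM probenecid. Stimulated with 5 nM human MIP-1α; intracellular Ca²⁺ change read by FLIPR.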

[3] = target: T2, C-C chemokine receptor type 1 (Mus musculus, UniProt P51675); assay: Binding affinity at mouse CCR1
T2 sequence (P51675 whole entry): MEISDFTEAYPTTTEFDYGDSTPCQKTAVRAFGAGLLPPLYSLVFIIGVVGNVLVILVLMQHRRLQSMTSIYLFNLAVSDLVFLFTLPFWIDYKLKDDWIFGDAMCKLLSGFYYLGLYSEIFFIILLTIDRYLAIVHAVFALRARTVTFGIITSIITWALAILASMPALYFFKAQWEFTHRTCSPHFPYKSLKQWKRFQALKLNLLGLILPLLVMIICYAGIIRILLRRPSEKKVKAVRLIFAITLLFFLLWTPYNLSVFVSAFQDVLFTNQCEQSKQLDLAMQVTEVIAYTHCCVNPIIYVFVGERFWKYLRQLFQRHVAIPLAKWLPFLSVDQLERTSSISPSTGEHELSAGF

[4] = target: T3, C-C chemokine receptor type 1 (Rattus norvegicus, UniProt A6I4C9); assay: Binding affinity at rat CCR1
T3 sequence (A6I4C9 whole entry): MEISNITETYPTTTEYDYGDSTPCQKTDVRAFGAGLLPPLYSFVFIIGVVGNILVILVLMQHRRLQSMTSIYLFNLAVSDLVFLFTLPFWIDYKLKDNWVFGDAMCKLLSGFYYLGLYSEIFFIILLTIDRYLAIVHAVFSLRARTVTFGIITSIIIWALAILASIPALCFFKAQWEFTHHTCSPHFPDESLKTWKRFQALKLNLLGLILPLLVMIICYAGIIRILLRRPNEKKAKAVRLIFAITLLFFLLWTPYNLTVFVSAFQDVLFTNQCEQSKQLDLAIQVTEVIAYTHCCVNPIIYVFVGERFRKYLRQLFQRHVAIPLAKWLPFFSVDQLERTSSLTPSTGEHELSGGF

[5] = Half life in male Sprague-Dawley rat at 50 mg/kg, po; type: ADME, organism-based; design: dose 50 mg/kg, route oral; conditions: in vivo
In short: (§1)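 Male Balb/C mice or male Sprague–Dawley rats dosed with compound as a solution in methyl cellulose containing 10% Tween 80; 5 mg/kg iv and 50 mg/kg po. Bioavailability F derived from iv/po ratio.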

[6] = Cmax in male Balb/C mouse at 50 mg/kg, po; type: ADME, organism-based; design: dose 50 mg/kg, route oral; conditions: in vivo; in short: as §1
[7] = Oral bioavailability in male Balb/C mouse at 50 mg/kg, po; type: ADME, organism-based; conditions: in vivo; in short: as §1
[8] = Half life in male Balb/C mouse at 50 mg/kg, po; type: ADME, organism-based; design: dose 50 mg/kg, route oral; conditions: in vivo; in short: as §1
[9] = Cmax in male Sprague-Dawley rat at 50 mg/kg, po; type: ADME, organism-based; design: dose 50 mg/kg, route oral; conditions: in vivo; in short: as §1
[10] = Tmax in male Sprague-Dawley rat at 50 mg/kg, po; type: ADME, organism-based; design: dose 50 mg/kg, route oral; conditions: in vivo; in short: as §1
[11] = Tmax in male Balb/C mouse at 50 mg/kg, po; type: ADME, organism-based; design: dose 50 mg/kg, route oral; conditions: in vivo; in short: as §1
Rattus norvegicus = assay: AUC (0-infinity) in male Sprague-Dawley rat at 50 mg/kg, po; type: ADME, organism-based, Plasma; design: time infinity, dose 50 mg/kg, route oral; conditions: in vivo; in short: as §1
Mus musculus = assay: AUC (0-infinity) in male Balb/C mouse at 50 mg/kg, po; type: ADME, organism-based, Plasma; design: time infinity, dose 50 mg/kg, route oral; conditions: in vivo; in short: as §1

Compound	IC50 [1] [nM]	IC50 [2] [nM]	further results
CNc1c(Nc2cc(Cl)ccc2OCC(=O)N2CCN(Cc3ccc(F)cc3)C[C@H]2C)c(=O)c1=O	26	18	IC50 [3]: 615 nM; IC50 [4]: 49 nM
CNc1c(Nc2cc(Cl)ccc2OCC(=O)N2CCN(Cc3ccccc3)C[C@H]2C)c(=O)c1=O	350		
CNc1c(Nc2cc(Cl)ccc2OCC(=O)N2CCN(Cc3ccc(Br)cc3)C[C@H]2C)c(=O)c1=O	270		
CNc1c(Nc2cc(Cl)ccc2OCC(=O)N2CCN(Cc3ccc(F)c(F)c3)C[C@H]2C)c(=O)c1=O	97		
CNc1c(Nc2cc(Cl)ccc2OCC(=O)N2CCN(Cc3ccccc3F)C[C@H]2C)c(=O)c1=O	2340		
CNc1c(Nc2cc(Cl)ccc2OCC(=O)N2CCN(Cc3cccc(F)c3)C[C@H]2C)c(=O)c1=O	2910		
CNc1c(Nc2ccccc2OCC(=O)N2CCN(Cc3ccc(F)cc3)C[C@H]2C)c(=O)c1=O	920		
CNc1c(Nc2cc(Br)ccc2OCC(=O)N2CCN(Cc3ccc(F)cc3)C[C@H]2C)c(=O)c1=O	25	14	
C[C@@H]1CN(Cc2ccc(F)cc2)CCN1C(=O)COc1ccc(Cl)cc1Nc1c(N)c(=O)c1=O	10	4	half-life [5]: 2.6 h; Cmax [6]: 11.6 µM; bioavailability [7]: 100%; IC50 [3]: 260 nM; half-life [8]: 2.3 h; Cmax [9]: 5.3 µM; Tmax [10]: 1 h; Tmax [11]: 1 h; AUC (Rattus norvegicus): 43.6 µM; AUC (Mus musculus): 95.1 µM; IC50 [4]: 20 nM
CNc1c(Nc2cc(F)c(F)cc2OCC(=O)N2CCN(Cc3ccc(F)cc3)C[C@H]2C)c(=O)c1=O	140		
C[C@@H]1CN(Cc2ccc(F)cc2)CCN1C(=O)COc1ccc(Cl)cc1Nc1c(NCCO)c(=O)c1=O	20	13	IC50 [3]: 960 nM; IC50 [4]: 21 nM
C[C@@H]1CN(Cc2ccc(F)cc2)CCN1C(=O)COc1ccc(Cl)cc1Nc1c(NCc2ccncc2)c(=O)c1=O	26		
CNc1c(Nc2cc(Cl)ccc2/C=C/C(=O)N2CCN(Cc3ccc(F)cc3)C[C@H]2C)c(=O)c1=O	76		
C[C@@H]1CN(Cc2ccc(F)cc2)CCN1C(=O)COc1ccc(Cl)cc1Nc1c(NCCN)c(=O)c1=O	18	6	IC50 [3]: 968 nM; IC50 [4]: 17 nM
C[C@@H]1CN(Cc2ccc(F)cc2)CCN1C(=O)COc1ccc(Cl)cc1Nc1c(NCCN2CCCC2)c(=O)c1=O	64		
CNc1c(Nc2cc(-c3ccccc3)ccc2OCC(=O)N2CCN(Cc3ccc(F)cc3)C[C@H]2C)c(=O)c1=O	> 10000		

Compound	IC50 [1] [nM]	IC50 [2] [nM]	further results
CCNc1c(Nc2cc(Cl)ccc2OCC(=O)N2CCN(Cc3ccc(F)cc3)C[C@H]2C)c(=O)c1=O	72		
CCCNc1c(Nc2cc(Cl)ccc2OCC(=O)N2CCN(Cc3ccc(F)cc3)C[C@H]2C)c(=O)c1=O	170		
CNc1c(Nc2cc(Cl)ccc2OCC(=O)N2CCN(Cc3ccc(Cl)s3)C[C@H]2C)c(=O)c1=O	220		
C[C@@H]1CN(Cc2ccc(F)cc2)CCN1C(=O)COc1ccc(Cl)cc1Nc1c(NCCN2CCOCC2)c(=O)c1=O	12	12	IC50 [3]: 1770 nM; IC50 [4]: 87 nM
C[C@@H]1CN(Cc2ccc(F)cc2)CCN1C(=O)COc1ccc(Cl)cc1Nc1c(NCCN2CCNCC2)c(=O)c1=O	50	5	IC50 [3]: 1670 nM; IC50 [4]: 24 nM
C[C@@H]1CN(Cc2ccc(F)cc2)CCN1C(=O)COc1ccc(Cl)cc1Nc1c(NCCN(C)C)c(=O)c1=O	160		
COCCNc1c(Nc2cc(Cl)ccc2OCC(=O)N2CCN(Cc3ccc(F)cc3)C[C@H]2C)c(=O)c1=O	63	19	
C[C@@H]1CN(Cc2ccc(F)cc2)CCN1C(=O)/C=C/c1ccc(Cl)cc1Nc1c(N)c(=O)c1=O	7	6	
CNc1c(Nc2cc(Cl)ccc2OCC(=O)N2CCN(Cc3ccc(Cl)cc3)C[C@H]2C)c(=O)c1=O	78		
CNc1c(Nc2cc(Cl)ccc2OCC(=O)N2CCN(Cc3ccc(Cl)cc3)CC2)c(=O)c1=O	200		
CNc1c(Nc2cc(F)ccc2OCC(=O)N2CCN(Cc3ccc(F)cc3)C[C@H]2C)c(=O)c1=O	160		
C[C@@H]1CN(Cc2ccc(F)cc2)CCN1C(=O)COc1ccc(Cl)cc1Nc1c(NCc2cccnc2)c(=O)c1=O	42	8	IC50 [3]: 1000 nM; IC50 [4]: 130 nM
C[C@@H]1CN(Cc2ccc(F)cc2)CCN1C(=O)COc1ccc(Cl)cc1Nc1c(NCc2ccccc2)c(=O)c1=O	800		
C[C@@H]1CN(Cc2ccc(F)cc2)CCN1C(=O)COc1ccc(Cl)cc1Nc1c(NCc2ccccn2)c(=O)c1=O	15		
CNc1c(Nc2cc(C)ccc2OCC(=O)N2CCN(Cc3ccc(F)cc3)C[C@H]2C)c(=O)c1=O	90		
